Experimental data taken from publication PMC4123937 (Molecular Pharmaceutics, 2014).

Tested on: 4T1 mammary tumors
Type: in vivo, mouse (BALB/c)
Settings: Alexa546-pHLIP i.v., time points 2, 4, 24, 48 h
Summary of the method: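 Female BALB/c mice, s.c. 4T1 cells (8 × 10^5 cells/0.1 mL) in right flank; used at ~6 mm tumor diameter. Single tail-vein dose of 5 nmol (100 μL of 50 μM) Alexa546-labeled peptide in PBS. Necropsy at 2, 4, 24, 48 h; excised tumor, muscle, kidney, liver imaged immediately; mean fluorescence intensity quantified. Six mice per construct.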

Sequence | Time postinjection of maximal renal fluorescence signal (kidney) [h] | Time postinjection of maximum fluorescence signal in tumor (4T1 tumor) [h]
ACDDQNPWRAYLDLLFPTDTLLLDLLW [Var3] | 24 | –
ACEEQNPWARYLEWLFPTETLLLEL [Var7] | – | 4
